The nature of series [1]: Prodrug activation in human PT37 cells assessed as intracellular cysteamine-CMQT formation at 20 uM incubated for 2 to 24 hrs by HPLC analysis. Format: cell-based. As to conditions: pt37, 20 µM. In a few lines: (§1)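 PT37 normal human proximal tubule cells were grown in DMEM/F12 with 2 mM L-glutamine, penicillin-streptomycin and 10% heat-inactivated FCS at 37 °C under 5% CO2. Confluent monolayers got […] test agent in medium at 37 °C for 0, 2, 6, 16 or 24 h. Cells were trypsin-harvested, lysed and centrifuged. Pellet protein was measured by Bradford against BSA standards. Supernatant thiols were reduced with NaBH4, derivatised with CMQT and analysed by HPLC with UV and fluorescence detection. Results are nmol/mg protein, n=3.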

The test system of the next series is Serum. The series can be described thus: Prodrug activation in fetal bovine serum containing medium assessed as cysteamine formation after 24 hrs by LC-MS analysis. Further details: species or system Bos taurus. To be noted: cattle. The method in brief:
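Prodrug was incubated in medium containing fetal bovine serum for up to 24 h. Hydrolysis and cysteamine release were monitored by LC-MS.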

The subject of the next series is HaCaT. The series can be described thus: Cytotoxicity against human HaCaT cells assessed as reduction in cell viability after 48 hrs by MTT assay. Format: cell-based. The method in brief:
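HaCaT keratinocytes were exposed for 48 h at 37 °C under 5% CO2 to test agents dissolved in medium. Nine twofold serial dilutions ran from 500 down to 1.95. Cells were then rinsed with PBS (pH 7.4) and given MTT at 0.5 mg/mL in PBS for 10 min in the dark, then read at 595 nm. Survival is a percentage of control wells, averaged over 12 replicates. EC50 came from non-linear regression of dose-response curves.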

A short description of series [2]: Dissociation constant, pKa of compound at pH 2 to 12 at 1 to 2 mg by potentiometric titration method. Format: physicochemical. The method in brief: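 Accurately weighed sample loaded into an automated Sirius T3 for pH-metric analysis, using automated acid-base titration. The pKa was computed from the titration data. The value is the mean of 3 titrations.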
Series [3] in a line: Lipophilicity, log D of compound at pH 7.4. As to conditions: buffer.
Another series is described as follows: physchem. To be noted: octanol/water, pH 2.
Series [4] can be described thus: Prodrug activation in human PT37 cells assessed as intracellular cysteamine-CMQT formation per mg protein at 20 uM after 6 hrs by HPLC analysis. To be noted: pt37, 6 h. Format: cell-based. The method in brief:
as §1

Series [5] can be described thus: Prodrug activation in human PT37 cells assessed as intracellular cysteamine-CMQT formation per mg protein at 20 uM after 24 hrs by HPLC analysis. To be noted: pt37, 24 h. Format: cell-based. The method in brief:
as §1

Series [6] can be described thus: Drug metabolism in water assessed as oxidation of cysteamine by measuring cysteamine-CMQT level at pH 4.66 at 0.01 M after 1 hr by HPLC-UV method. Format: physicochemical. As to conditions: buffer, pH 4.66, 1 h.
Series [7] can be described thus: Drug metabolism in water assessed as oxidation of cysteamine by measuring cysteamine-CMQT level at pH 4.66 at 0.01 M after 3 hrs by HPLC-UV method. Format: physicochemical. As to conditions: buffer, pH 4.66, 3 h.
The nature of series [8]: Prodrug activation in human PT37 cells assessed as intracellular cysteamine-CMQT formation at 20 uM after 2 hrs by HPLC analysis. Format: cell-based. As to conditions: pt37, 2 h. In a few lines: as §1

The structures appear in SMILES notation.

Take `Cl.Cl.NCCS`: in series [1], the Drug metabolism entry is “metabolite_notdetected”.

For the compound `N[C@@H](CCC(=O)NCCS)C(=O)O`, the Drug metabolism result with Serum is reported as “metabolite_notdetected”.

For `CCOC(=O)[C@@H](N)CCC(=O)NCCSC(=O)C(C)(C)C.Cl`, in the series with HaCaT (Homo sapiens, HaCaT, 48 h), the EC50 amounted to 228 µM. The compound further yielded a pKa in [2] of 8.9. The compound further showed a logD in series [3] of -0.29. For the same compound, the Drug metabolism result in [1] was “metabolite_detected”. In addition, the log partition coefficient (logP) in the series “physchem” turned out to be 1.22.

For `CCOC(=O)[C@@H](N)CCC(=O)NCCSC(C)=O.Cl`, the EC50 in the series on HaCaT (Homo sapiens, HaCaT, 48 h) is 1730 µM. In series [2], the pKa was determined as 8.94. In [3], this compound came in with a logD of -1.44. The Drug metabolism result was “metabolite_notdetected” with Serum and “metabolite_detected” in series [1]. The same compound gave a logP in “physchem” of 0.11.

For the compound `CCCOC(=O)[C@@H](N)CCC(=O)NCCSC(=O)C(C)(C)C`, the half-maximal effective concentration (EC50) with HaCaT (Homo sapiens, HaCaT, 48 h) was 152 µM.

As for `CCCOC(=O)[C@@H](N)CCC(=O)NCCSC(=O)c1ccccc1`, the EC50 in the series with HaCaT (Homo sapiens, HaCaT, 48 h) is 75 µM.

Regarding `CCCOC(=O)[C@@H](N)CCC(=O)NCCSC(C)=O.Cl`, in the series on HaCaT (Homo sapiens, HaCaT, 48 h), the concentration for a half-maximal effect (EC50) is 548 µM. Further, the pKa in series [2] is 8.8. The compound also registered a pH-dependent lipophilicity (logD) in series [3] of -1.21. Besides, the Drug metabolism entry in series [1] is given as “metabolite_detected”. Moreover, in the series “physchem”, the logP was 0.21.

Regarding `CCOC(=O)[C@@H](N)CCC(=O)NCCSC(=O)c1ccccc1.Cl`, the EC50 in the series on HaCaT (Homo sapiens, HaCaT, 48 h) was 331 µM. In [2], this compound had a pKa of 8.85. Moreover, the log distribution coefficient (logD) in series [3] was -0.37. The Drug metabolism entry in series [1] is listed as “metabolite_detected”. Moreover, the lipophilicity (logP) in “physchem” came out at 1.09.

In the case of `CCCCOC(=O)[C@@H](N)CCC(=O)NCCSC(=O)c1ccccc1`, in the series on HaCaT (Homo sapiens, HaCaT, 48 h), the concentration for a half-maximal effect (EC50) was 97 µM.

Regarding `CCCCOC(=O)[C@@H](N)CCC(=O)NCCSC(C)=O.Cl`, the EC50 in the series with HaCaT (Homo sapiens, HaCaT, 48 h) was 563 µM. Also, in [2], the pKa was 8.69. Further, in series [3], the logD is -0.88. The Drug metabolism result in [1] is recorded as “metabolite_detected”. In the series “physchem”, the logP was 0.43.

For `CCCCOC(=O)[C@@H](N)CCC(=O)NCCSC(=O)C(C)(C)C`, the half-maximal effective concentration (EC50) in the series with HaCaT (Homo sapiens, HaCaT, 48 h) stood at 102 µM.

Regarding `Cl.NCCS` [CYSTEAMINE HYDROCHLORIDE], in the series with HaCaT (hacat), the concentration giving a half-maximal response (EC50) was 309 µM. Besides, the pKa in series [2] amounted to 8.15. In addition, the Drug metabolism in series [4] was 0.84 nmol/mg; in series [5], 0.22 nmol/mg; in series [6] it was 50%; in series [7], “metabolite_notdetected”; in [8], “metabolite_detected”.

The values are drawn from ChEMBL document CHEMBL3763053, “Synthesis of diacylated γ-glutamyl-cysteamine prodrugs, and in vitro evaluation of their cytotoxicity and intracellular delivery of cysteamine” (Eur J Med Chem, 2016).
